The record followed here is ChEMBL document CHEMBL1138477, “8-(4-Methoxyphenyl)pyrazolo[1,5-a]-1,3,5-triazines: selective and centrally active corticotropin-releasing factor receptor-1 (CRF1) antagonists” (J Med Chem, 2009).

As a reminder, the IC50 is the concentration at which inhibition is half-maximal. In general, inhibition in vivo refers to the share of the control response that was lost under treatment. A higher inhibition in vivo goes with a response far below the control. In general, Cmax refers to the peak of the concentration-time curve. By bioavailability is commonly meant the share of a dose that reaches the circulation, judged against a reference dose that is usually intravenous. Low values mean poor availability, high ones good availability. For orientation: Tmax means the time from dosing to the highest level. Usually clearance stands for the volume of plasma or blood freed of the substance per unit of time. Higher therefore signals efficient removal.

Where only a bound is given, the exact number is not on record here.

Series [1] has as its target T1, Alpha-1B adrenergic receptor (Homo sapiens, UniProt P35368).
T1 sequence (P35368 whole entry): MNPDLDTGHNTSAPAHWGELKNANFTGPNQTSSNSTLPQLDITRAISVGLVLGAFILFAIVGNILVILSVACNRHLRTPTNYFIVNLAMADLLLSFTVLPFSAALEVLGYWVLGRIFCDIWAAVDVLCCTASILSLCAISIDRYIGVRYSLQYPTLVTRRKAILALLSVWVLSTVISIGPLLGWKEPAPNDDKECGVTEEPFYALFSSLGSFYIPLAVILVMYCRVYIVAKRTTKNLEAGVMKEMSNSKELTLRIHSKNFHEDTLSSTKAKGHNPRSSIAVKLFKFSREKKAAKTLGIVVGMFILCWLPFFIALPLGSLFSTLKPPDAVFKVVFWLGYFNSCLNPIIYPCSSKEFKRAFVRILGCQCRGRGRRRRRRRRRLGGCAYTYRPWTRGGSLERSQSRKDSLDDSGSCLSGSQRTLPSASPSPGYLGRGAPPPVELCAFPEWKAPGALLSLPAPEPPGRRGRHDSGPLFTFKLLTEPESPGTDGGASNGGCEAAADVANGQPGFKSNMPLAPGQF
The experiment in a line: Binding affinity to adrenergic alpha-1b receptor.

Series [2] concerns the target T2, Alpha-2B adrenergic receptor (Homo sapiens, UniProt P18089).
T2 sequence (P18089 whole entry): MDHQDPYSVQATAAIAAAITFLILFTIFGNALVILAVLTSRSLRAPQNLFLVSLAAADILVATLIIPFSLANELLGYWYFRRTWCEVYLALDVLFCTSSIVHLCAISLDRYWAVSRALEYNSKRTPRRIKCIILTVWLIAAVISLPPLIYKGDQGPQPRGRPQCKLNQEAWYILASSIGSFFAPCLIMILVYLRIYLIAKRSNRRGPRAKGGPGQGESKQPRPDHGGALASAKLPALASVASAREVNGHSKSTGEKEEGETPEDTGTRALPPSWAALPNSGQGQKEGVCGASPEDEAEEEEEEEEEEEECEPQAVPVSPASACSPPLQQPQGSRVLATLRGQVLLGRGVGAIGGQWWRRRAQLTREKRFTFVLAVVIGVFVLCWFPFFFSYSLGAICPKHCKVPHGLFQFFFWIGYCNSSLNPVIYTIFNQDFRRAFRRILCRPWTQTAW
Description: Binding affinity to adrenergic alpha2b receptor.

Series [3] has as its target Vasopressin V1a receptor (Homo sapiens, UniProt P37288). Description: Binding affinity to vasopressin V1 receptor.
The nature of series [4]: Binding affinity to L-type calcium channel.
In series [5] the target is T3, Corticotropin-releasing factor receptor 1 (Rattus norvegicus, UniProt P35353).
T3 sequence (P35353 whole entry): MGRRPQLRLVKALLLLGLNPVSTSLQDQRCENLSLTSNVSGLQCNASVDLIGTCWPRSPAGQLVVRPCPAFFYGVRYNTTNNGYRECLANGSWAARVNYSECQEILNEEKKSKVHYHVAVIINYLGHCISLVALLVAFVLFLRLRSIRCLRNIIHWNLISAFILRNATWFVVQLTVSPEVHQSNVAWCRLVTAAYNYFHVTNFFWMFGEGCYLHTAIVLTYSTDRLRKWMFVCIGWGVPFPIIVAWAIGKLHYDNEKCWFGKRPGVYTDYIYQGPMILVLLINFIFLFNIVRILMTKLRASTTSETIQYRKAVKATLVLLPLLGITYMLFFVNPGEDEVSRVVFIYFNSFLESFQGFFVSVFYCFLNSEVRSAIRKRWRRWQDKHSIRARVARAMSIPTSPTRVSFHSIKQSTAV
Description: Antagonist activity at CRF1 receptor in rat brain homogenates assessed as inhibition of CRF-stimulted cAMP production. The class given is functional, tissue-based. In short, it runs like this:
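Rat cortical homogenate (0.8 mg original wet weight tissue) incubated 10 min at 37 °C in 100 mM Tris-HCl pH 7.4, 10 mM MgCl2, 0.4 mM EGTA, 0.1% BSA, 1 mM IBMX, creatine phosphate/phosphocreatine kinase, 100 nM ovine-CRF; started with 1 mM ATP/[32P]ATP; [32P]cAMP separated on Dowex and alumina columns, [3H]cAMP recovery marker; n = 3.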
Background: cAMP levels reflect the balance of adenylyl cyclase and phosphodiesterase activity.

For series [6], the target named is T4, Corticotropin-releasing factor receptor 1 (Homo sapiens, UniProt P34998).
T4 sequence (P34998 whole entry): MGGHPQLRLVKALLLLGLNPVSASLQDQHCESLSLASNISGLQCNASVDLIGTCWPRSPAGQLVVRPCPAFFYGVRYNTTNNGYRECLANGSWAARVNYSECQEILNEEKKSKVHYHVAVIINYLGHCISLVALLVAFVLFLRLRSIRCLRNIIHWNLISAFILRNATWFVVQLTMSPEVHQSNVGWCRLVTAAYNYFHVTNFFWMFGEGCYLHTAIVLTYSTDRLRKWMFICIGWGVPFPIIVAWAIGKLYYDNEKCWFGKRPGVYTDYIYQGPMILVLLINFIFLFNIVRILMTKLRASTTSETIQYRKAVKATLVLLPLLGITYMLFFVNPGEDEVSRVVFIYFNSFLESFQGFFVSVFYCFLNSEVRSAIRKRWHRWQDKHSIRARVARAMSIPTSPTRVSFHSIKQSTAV
Description: Binding affinity to CRF1 receptor in human IMR32 cells. The format is cell-based, IMR-32.

Series [7] deals with Canis familiaris. Description: Ex vivo displacement of [125I]Tyr0-ovine CRF from CRF1 receptor in dog at 5 mg/kg, po measured in plasma after 10 hrs. The note with it: Canis lupus familiaris. The class given is functional. In short, it runs like this:
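Beagle dogs given 5 mg/kg po (free base), in Labrafil or Tween-80/0.5% methylcellulose 1:99; plasma drawn 2 and 10 h postdose, diluted 10-fold in binding buffer, and tested for inhibition of 125I-Tyr0-ovine-CRF binding to rat receptors; mean ± SD, n = 3.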

The target in series [8] is D(1A) dopamine receptor (Homo sapiens, UniProt P21728). Description: Binding affinity to dopamine D1 receptor.
Series [9] can be described thus: Cmax in Beagle dog at 5 mg/kg, po. The format is ADME, organism-based, Canis lupus familiaris. More on the design: dose 5 mg/kg, route oral. As to conditions: in vivo. In short, it runs like this:
(§1)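 Male beagle dogs (8.0-11.0 kg) dosed iv or po (5 mg/kg oral suspension in 0.5% methylcellulose with 1% Tween-80); plasma sampled 0.25-24 h; liquid-liquid extraction with hexane/ether, LC/MS/MS, quantitation limit 1 ng/mL (2.42 nM); noncompartmental parameters as free base.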

The nature of series [10]: Elimination half life in Beagle dog at 5 mg/kg, iv. The format is ADME, organism-based, Canis lupus familiaris. More on the design: dose 5 mg/kg, route intravenous. The note with it: in vivo, read-out: beta t1/2 (converted). In a few lines:
as §1

Series [11] is described as follows: Volume of distribution at steady state in Beagle dog at 5 mg/kg, iv. The class given is ADME, organism-based, Canis lupus familiaris. More on the design: dose 5 mg/kg, route intravenous. As to conditions: in vivo, read-out: Vdss. In short, it runs like this: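 Male beagle dogs (8.0-11.0 kg) dosed intravenously. Plasma sampled at 0.25, 0.5, 1, 2, 4, 6, 8, 12 and 24 h after dosing. Liquid–liquid extraction in hexane/ether, then LC/MS/MS assay (quantitation limit 1 ng/mL). Concentrations expressed as free base. Parameters obtained by noncompartmental analysis as for rat. Mean ± SD.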

Series [12] is described as follows: Oral bioavailability in Beagle dog at 5 mg/kg. The class given is ADME, organism-based, Canis lupus familiaris. The note with it: in vivo. In a few lines:
as §1

Series [13] can be described thus: Tmax in Beagle dog at 5 mg/kg, po. More on the design: dose 5 mg/kg, route oral. The note with it: in vivo. The class given is ADME, organism-based, Canis lupus familiaris. In a few lines:
as §1

Series [14] can be described thus: Clearance in Beagle dog at 5 mg/kg, iv. As to conditions: in vivo. On the set-up: dose 5 mg/kg, route intravenous. The format is ADME, organism-based, Canis lupus familiaris. In a few lines:
as §1

Sequence of D(1A) dopamine receptor (P21728 whole entry): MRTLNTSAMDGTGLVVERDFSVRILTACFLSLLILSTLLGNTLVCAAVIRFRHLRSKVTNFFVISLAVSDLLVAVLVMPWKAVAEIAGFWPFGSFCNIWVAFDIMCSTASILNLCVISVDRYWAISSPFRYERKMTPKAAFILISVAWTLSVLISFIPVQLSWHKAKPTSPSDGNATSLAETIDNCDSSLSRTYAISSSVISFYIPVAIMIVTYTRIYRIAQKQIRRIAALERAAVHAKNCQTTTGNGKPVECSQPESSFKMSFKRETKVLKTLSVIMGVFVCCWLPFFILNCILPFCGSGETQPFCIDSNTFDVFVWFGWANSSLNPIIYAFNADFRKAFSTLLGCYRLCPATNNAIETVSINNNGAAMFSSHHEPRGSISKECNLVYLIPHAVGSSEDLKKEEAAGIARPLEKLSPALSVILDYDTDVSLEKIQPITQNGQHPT
Sequence of Vasopressin V1a receptor (P37288 whole entry): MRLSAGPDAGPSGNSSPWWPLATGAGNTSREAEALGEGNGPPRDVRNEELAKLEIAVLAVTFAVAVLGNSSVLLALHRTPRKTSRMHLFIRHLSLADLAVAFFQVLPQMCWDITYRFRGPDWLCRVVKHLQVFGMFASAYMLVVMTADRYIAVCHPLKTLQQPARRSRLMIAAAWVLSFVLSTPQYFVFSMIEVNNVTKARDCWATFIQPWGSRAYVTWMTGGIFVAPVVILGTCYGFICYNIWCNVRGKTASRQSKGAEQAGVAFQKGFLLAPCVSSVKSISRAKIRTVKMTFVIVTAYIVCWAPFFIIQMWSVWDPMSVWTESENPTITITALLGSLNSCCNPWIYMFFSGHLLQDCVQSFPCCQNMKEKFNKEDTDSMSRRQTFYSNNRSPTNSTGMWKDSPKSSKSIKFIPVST

Take `CC[C@@H](C)Nc1nc(C)nc2c(-c3c(C)cc(OC)cc3OC)c(C)nn12`: the IC50 in [1] was over 1000 nM; in series [2] it was over 1000 nM; in series [3], over 1000 nM; in series [4] it was over 1000 nM; in series [5], 110 nM; in series [6], 3.4 nM. This molecule returned an IC50 in series [8] of over 1000 nM. The molecule also yielded an inhibition in vivo at 5 mg/kg in [7] of 83%.

Consider `COCCN(CCOC)c1nc(C)nc2c(-c3ccc(OC)cc3C)c(C)nn12`, for which the half-inhibitory concentration (IC50) was over 1000 nM in series [1]; over 1000 nM in series [2]; over 1000 nM in series [3]; over 1000 nM in series [4]; 66 nM in [5]; 4.7 nM in series [6]. This molecule also displayed a 50% inhibitory concentration (IC50) in series [8] of over 1000 nM. The molecule also gave a Cmax in series [9] of 2380 nM. In [10], the half-life is 27.3 h. This molecule had an inhibition in vivo at 5 mg/kg in series [7] of 37%. Besides, the Vd in [11] turned out to be 18.4 L/kg. For the same molecule, the bioavailability in series [12] stood at 34%. The Tmax in series [13] worked out at 0.5 h. The clearance in [14] was 20 mL/min/kg.

As for `COCCN(CCOC)c1nc(C)nc2c(-c3cc(C)c(OC)cc3C)c(C)nn12`, the IC50 was over 1000 nM in series [1]; over 1000 nM in series [2]; over 1000 nM in [3]; over 1000 nM in [4]; 38 nM in series [5]; 15.2 nM in series [6]. In addition, in [8], the IC50 is over 1000 nM. For the same molecule, the highest level in series [9] (Cmax) was 1220 nM. For the same molecule, the half-life in [10] is 40.2 h. Further, the inhibition in vivo at 5 mg/kg in series [7] was 44%. Besides, the Vd in series [11] amounted to 23.7 L/kg. In addition, the bioavailability in series [12] stood at 48%. Besides, in series [13], the Tmax is 0.8 h. In series [14], this molecule gave a clearance of 11 mL/min/kg.

For the molecule `CCC(CC)Nc1nc(C)nc2c(-c3cc(F)c(OC)cc3Cl)c(C)nn12`, the IC50 in series [1] is over 1000 nM; in series [2], over 1000 nM; in series [3] it was over 1000 nM; in series [4] it was over 1000 nM; in [5], 36 nM; in series [6] it was 1.2 nM. Moreover, the IC50 in series [8] is over 1000 nM. Testing at 5 mg/kg in series [7] gave an inhibition in vivo of 66%.
